Experimental data: PMC2982901 (Cancer chemotherapy and pharmacology, 2010)
“And” between values parts separate entries of the source, which are not always exact repeats. Equal values may be shown once. Read-outs that look alike come from different tables or passages of the source. Blank lines part the entries; values can stand above or below the compound they belong to.

Columns and labels:
Panc-1 xenografts = settings: Panc-1 xenograft; for Median T–C: two tumor volume doublings
HT29 xenografts = settings: HT29 xenograft, i.p. 5/2/5 schedule vs irinotecan i.v. Q4D×3
SF-295 xenografts = settings: SF-295 xenograft, i.p. 5/2/5 schedule vs irinotecan i.v. Q4D×3
NCI-H460 xenografts = settings: NCI-H460 xenograft, i.p. 5/2/5 schedule vs irinotecan i.v. Q4D×3
Panc-1 cells [1] = assay: Growth inhibition assay, Panc-1 cells; type: cell-based, human; settings: for IC50 vs. BACPT: ratio of IC50 to that of BACPT; for IC90 vs. BACPT: ratio of IC90 to that of BACPT
[2] = system: NGP neuroblastoma cell line; assay: Growth inhibition assay, NGP neuroblastoma cells; type: cell-based, human
[3] = system: SK-N-MC neuroblastoma cell line; assay: Growth inhibition assay, SK-N-MC neuroblastoma cells; type: cell-based, human
[4] = system: IMR-32 neuroblastoma cell line; assay: Growth inhibition assay, IMR-32 neuroblastoma cells; type: cell-based, human
[5] = system: SK-N-BE(2c) neuroblastoma cell line; assay: Growth inhibition assay, SK-N-BE; type: cell-based, human
IMR-32 histocultures = assay: Histoculture assay, IMR-32; type: cell-based, human; settings: hypoxic (1.5% O2) and acidic (pH 6.8), results not shown
Panc-1 cells [6] = assay: Drug interaction assay with gemcitabine in Panc-1 cells; type: cell-based, human; settings: for Dose reduction index: gemcitabine followed 24 h by BACPT, Panc-1
Summary of the method: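 Panc-1 cells were grown in DMEM with 10% FBS and seeded at 3,000 cells/well. Gemcitabine was given first, then the test compound 24 h later. Exposure was 3 days, followed by 2 days in drug-free medium. Survival was read by ATP assay, with seven dose levels per curve in triplicate. Interaction was analysed by the Chou combination-index method as a function of fraction affected (fa = 0.5 is the IC50).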

MCF-7 cells = MCF-7 cells cultured at pH 6.8 vs. 7.4; cited from earlier work
[7] = 8.0 mg/kg i.p., 5/2/5 schedule, 8 mg/kg
[8] = read-out: IC50 (nM) pH 6.8, pH 6.8
[9] = read-out: IC50 (nM) pH 7.4, pH 7.4
[10] = 60 mg/kg i.v., Q4D×3 schedule, 60 mg/kg

Compound: 7-butyl-10-amino-camptothecin-(20S) β-alanine-lysine [BACPTDP]
- Median survival (Panc-1 xenografts; 4.5 mg/kg i.p., 5/2/5 schedule): 27.4 ± 2.0 days
- TFS (Panc-1 xenografts; 4.5 mg/kg i.p., 5/2/5 schedule): 0
- Median T–C (Panc-1 xenografts; 4.5 mg/kg i.p., 5/2/5 schedule): 10.9 days
- Median survival (Panc-1 xenografts; [7]): 67 days and 66.7 ± 7.8 days
- TFS (tumor-free animals at 95 days) (Panc-1 xenografts; [7]): 2/6 and 2
- Median T–C (Panc-1 xenografts; 8.0 mg/kg i.p., 5/2/5 schedule): 60.0 days
- antitumor activity relative to irinotecan (HT29 xenografts): comparable to irinotecan
- antitumor activity relative to irinotecan (SF-295 xenografts): comparable to irinotecan
- antitumor activity relative to irinotecan (NCI-H460 xenografts): comparable to irinotecan

Compound: Nc1ncn([C@@H]2O[C@H](CO)[C@@H](O)[C@H]2O)c(=O)n1 [5-Azacytidine]
- IC50 (Panc-1 cells [1]; Homo sapiens, PANC-1): 68800 nM
- IC90 (nM) (Panc-1 cells [1]; Panc-1 cells): not achieved
- IC50 vs. BACPT (Panc-1 cells [1]; Panc-1 cells): 16,916

Compound: O=c1[nH]cc(F)c(=O)[nH]1 [5-Flurouracil]
- IC50 (Panc-1 cells [1]; Homo sapiens, PANC-1): 9180 nM
- IC90 (Panc-1 cells [1]; Homo sapiens, PANC-1): 97600 nM
- IC50 vs. BACPT (Panc-1 cells [1]; Panc-1 cells): 2,257
- IC90 vs. BACPT (Panc-1 cells [1]; Panc-1 cells): 1,136

Compound: CCCCc1c2c(nc3ccc(N)cc13)-c1cc3c(c(=O)n1C2)COC(=O)C3(O)CC (stereo not drawn) [BACPT, 7-Butyl-10-amino-camptothecin]
- Fold increase at acidic pH ([2]; pH 6.8 vs 7.4): 49
- IC50 [2, 8]: 26 nM
- IC50 [2, 9]: 1290 nM
- Fold increase at acidic pH ([3]; pH 6.8 vs 7.4): 8
- IC50 [3, 9]: 0.001 nM
- Fold increase at acidic pH ([4]; IMR-32, pH 6.8 vs 7.4): 12
- IC50 ([4]; read-out: IC50 (nM) pH 6.8, IMR-32, pH 6.8): 127 nM
- IC50 ([4]; read-out: IC50 (nM) pH 7.4, IMR-32, pH 7.4): 1390 nM
- Fold increase at acidic pH ([5]; pH 6.8 vs 7.4): 5
- IC50 [5, 8]: 0.019 nM
- IC50 [5, 9]: 0.099 nM
- IC50 (Panc-1 cells [1]; Panc-1 cells): 4 nM
- IC90 (Panc-1 cells [1]; Panc-1 cells): 86 nM
- IC50 vs. BACPT (Panc-1 cells [1]; Panc-1 cells): 1
- IC90 vs. BACPT (Panc-1 cells [1]; Panc-1 cells): 1
- IC50 (IMR-32 histocultures): 200 nM
- Dose reduction index (Panc-1 cells [6]; Fraction affected 0.2): 2.0
- Dose reduction index (Panc-1 cells [6]; Fraction affected 0.3): 5.3
- Dose reduction index (Panc-1 cells [6]; Fraction affected 0.4): 11.0
- Dose reduction index (Panc-1 cells [6]; Fraction affected 0.6): 38.0
- Dose reduction index (Panc-1 cells [6]; Fraction affected 0.7): 69.1
- Dose reduction index (Panc-1 cells [6]; Fraction affected 0.8): 133.8
- interaction in combination with gemcitabine (combination index) (Panc-1 cells [6]; Panc-1, molar ratio 100:1 gemcitabine:BACPT, median effect analysis): additive (CI = 1) to synergistic (CI < 1)
- increase in potency at acidic pH (MCF-7 cells): ~15 fold

Compound: CCc1c2c(nc3ccc(OC(=O)N4CCC(N5CCCCC5)CC4)cc13)-c1cc3c(c(=O)n1C2)COC(=O)[C@]3(O)CC [CPT-11, irinotecan]
- Maximum body weight loss (%) (Panc-1 xenografts; 40 mg/kg i.v., Q4D×3 schedule): 2%
- Median survival (Panc-1 xenografts; 40 mg/kg i.v., Q4D×3 schedule): 35.0 ± 9.3 days
- TFS (Panc-1 xenografts; 40 mg/kg i.v., Q4D×3 schedule): 0
- Maximum body weight loss (%) (Panc-1 xenografts; 60 mg/kg i.v., Q4D×3 schedule): 6%
- TFS (Panc-1 xenografts; 60 mg/kg i.v., Q4D×3 schedule): 0
- Median survival (Panc-1 xenografts; [10]): 31.4 ± 1.5 days
- TFS (Panc-1 xenografts; [10]): no tumor-free animals

Compound: Nc1ncn([C@H]2C[C@H](O)[C@@H](CO)O2)c(=O)n1 [Decitabine]
- IC50 (Panc-1 cells [1]; Homo sapiens, PANC-1): 69000 nM
- IC90 (nM) (Panc-1 cells [1]; Panc-1 cells): not achieved
- IC50 vs. BACPT (Panc-1 cells [1]; Panc-1 cells): 16,963

Compound: CCc1c2c(nc3ccc(O)cc13)-c1cc3c(c(=O)n1C2)COC(=O)[C@]3(O)CC [SN-38]
- IC50 (IMR-32 histocultures): 10000 nM

Further lines, with some results ahead:

- IC50 (Panc-1 cells [1]; Homo sapiens, PANC-1): 6890 nM
- IC90 (Panc-1 cells [1]; Homo sapiens, PANC-1): 13200 nM
- IC50 vs. BACPT (Panc-1 cells [1]; Panc-1 cells): 1,693
- IC90 vs. BACPT (Panc-1 cells [1]; Panc-1 cells): 154
Compound: Cc1nc(Nc2ncc(C(=O)Nc3c(C)cccc3Cl)s2)cc(N2CCN(CCO)CC2)n1 [Dasatinib]

- IC50 (nM) (Panc-1 cells [1]; Panc-1 cells): inactive
Compound: C#Cc1cccc(Nc2ncnc3cc(OCCOC)c(OCCOC)cc23)c1 [Erlotinib]

- IC50 (Panc-1 cells [1]; Homo sapiens, PANC-1): 651 nM
- IC90 (Panc-1 cells [1]; Homo sapiens, PANC-1): 8750 nM
- IC50 vs. BACPT (Panc-1 cells [1]; Panc-1 cells): 160
- IC90 vs. BACPT (Panc-1 cells [1]; Panc-1 cells): 102
Compound: COc1cc([C@@H]2c3cc4c(cc3[C@@H](O[C@@H]3O[C@@H]5CO[C@@H](C)O[C@H]5[C@H](O)[C@H]3O)[C@H]3COC(=O)[C@H]23)OCO4)cc(OC)c1O [Etoposide]

- IC50 (Panc-1 cells [1]; Homo sapiens, PANC-1): 23 nM
- IC90 (Panc-1 cells [1]; Homo sapiens, PANC-1): 117 nM
- IC50 vs. BACPT (Panc-1 cells [1]; Panc-1 cells): 6
- IC90 vs. BACPT (Panc-1 cells [1]; Panc-1 cells): 1
Compound: Nc1ccn([C@@H]2O[C@H](CO)[C@@H](O)C2(F)F)c(=O)n1 [Gemcitabine]
- Dose reduction index (Panc-1 cells [6]; Fraction affected 0.2): 1.0
- Dose reduction index (Panc-1 cells [6]; Fraction affected 0.3): 1.6
- Dose reduction index (Panc-1 cells [6]; Fraction affected 0.4): 2.3
- Dose reduction index (Panc-1 cells [6]; Fraction affected 0.5 (IC50)): 3.1
- Dose reduction index (Panc-1 cells [6]; Fraction affected 0.6): 3.9
- Dose reduction index (Panc-1 cells [6]; Fraction affected 0.7): 4.8
- Dose reduction index (Panc-1 cells [6]; Fraction affected 0.8): 5.8

- IC50 (nM) (Panc-1 cells [1]; Panc-1 cells): inactive
Compound: Cn1nnc2c(C(N)=O)ncn2c1=O [Temozolomide]

- IC50 (Panc-1 cells [1]; Homo sapiens, PANC-1): 103 nM
- IC90 (nM) (Panc-1 cells [1]; Panc-1 cells): not achieved
- IC50 vs. BACPT (Panc-1 cells [1]; Panc-1 cells): 25
Compound: CCC1=C[C@@H]2CN(C1)Cc1c([nH]c3ccccc13)[C@@](C(=O)OC)(c1cc3c(cc1OC)N(C)[C@H]1[C@@](O)(C(=O)OC)[C@H](OC(C)=O)[C@]4(CC)C=CCN5CC[C@]31[C@@H]54)C2 [Vinorelbine]
